ChEMBL document CHEMBL1125621, “Muscarinic receptor binding and activation of second messengers by substituted N-methyl-N-[4-(1-azacycloalkyl)-2-butynyl]acetamides” (1991)
The source made the active and inactive calls.

How the values were obtained:
[1] = The percent inhibition of cyclic AMP(cAMP) formation in NG108-15 cells at 100 uM.; settings: Mus musculus
[2] = molecular target: Muscarinic acetylcholine receptor M3 (Mus musculus) (UniProt Q9ERZ3); experiment: Increase in phosphoinositide (PI) metabolism in A9L-cholinergic receptor, muscarinic 3 expressing cells was measured at 100 uMolar; type: functional; settings: 100 uM
Chain of Muscarinic acetylcholine receptor M3 (Mus musculus) (Q9ERZ3 whole entry): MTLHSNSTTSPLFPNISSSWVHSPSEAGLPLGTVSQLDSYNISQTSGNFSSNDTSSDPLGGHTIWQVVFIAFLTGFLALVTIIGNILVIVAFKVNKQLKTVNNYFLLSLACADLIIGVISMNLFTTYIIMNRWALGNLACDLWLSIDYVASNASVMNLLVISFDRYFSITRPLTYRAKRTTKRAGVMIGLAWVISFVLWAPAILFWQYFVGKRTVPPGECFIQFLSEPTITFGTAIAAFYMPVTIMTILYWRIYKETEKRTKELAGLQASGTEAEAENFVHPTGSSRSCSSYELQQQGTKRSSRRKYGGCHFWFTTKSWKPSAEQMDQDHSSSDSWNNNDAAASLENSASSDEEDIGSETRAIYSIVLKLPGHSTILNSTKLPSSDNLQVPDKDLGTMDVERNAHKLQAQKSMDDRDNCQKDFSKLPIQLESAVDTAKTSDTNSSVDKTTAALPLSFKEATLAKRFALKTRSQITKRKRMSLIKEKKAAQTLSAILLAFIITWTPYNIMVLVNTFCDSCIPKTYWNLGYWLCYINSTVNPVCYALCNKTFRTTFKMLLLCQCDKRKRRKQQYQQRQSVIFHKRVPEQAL
Summary of the method: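 A9L fibroblasts transfected with m3 receptor, grown in DMEM with 10% newborn calf serum. Labeled overnight with [3H]myo-inositol, preincubated 5 min at 37 °C in 10 mM LiCl DMEM-Hepes. Compound at 100 μM final, 30 min at 37 °C. Labeled inositol phosphates extracted by ion exchange. Result expressed as percent of the oxotremorine-M response, duplicate determinations.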

[3] = molecular target: T1, Muscarinic acetylcholine receptor (Rattus norvegicus) (UniProt P08482+P08483+P08485+P08911+P10980); experiment: Evaluated for displacement of [3H]oxotremorine-M binding ([3H]OXO-M) at muscarinic acetylcholine receptor in rat forebrain membranes; type: cell membranes; design: concentration or dose not given beside the values; settings: Membrane
Summary of the method: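 Sprague-Dawley rat forebrain membranes. Incubated with 2.7 nM [3H]Oxo-M in 50 mM NaPO4, 2 mM MgCl2, pH 7.4, 20 min at 37 °C. Filtered on glass fiber presoaked in 0.05% polyethylenimine. Nonspecific binding defined with 1 μM atropine. Single concentration 1 μM, triplicate, averaged over two to five trials. Read-out is percent displacement of specific binding.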

[4] = molecular target: T1, Muscarinic acetylcholine receptor (Rattus norvegicus); experiment: Displacement of [3H]N-methylscopolamine ([3H]NMS) binding at muscarinic acetylcholine receptor in rat cerebral cortical membranes; type: cell membranes; design: concentration or dose not given beside the values; settings: Membrane
Summary of the method: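 Rat (Sprague-Dawley, either sex, 200 g) forebrain membranes, homogenized and washed in 50 mM sodium phosphate pH 7.4. 200-300 μg membrane incubated with 0.5 nM [3H]NMS plus compound (single concentration, 100 μM) in phosphate-buffered saline, 60 min at 37 °C. Filtered on glass fiber, scintillation counted. Nonspecific binding defined with 1 μM atropine. Triplicate. Reported as percent displacement.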

A9 [5] = experiment: Increase in phosphoinositide (PI) metabolism in A9L-m1 cells at 100 uM.; type: functional, Mus musculus
[6] = The percent inhibition of cyclic AMP(cAMP) formation in NG108-15 cells expressed in m40AChR was measured; i=inactive (< 2%); settings: Mus musculus
A9 [7] = experiment: The increase in phosphoinositide (PI) metabolism in A9L-m1 cells was measured at 100 uM; i = inactive; type: functional, cell-based; settings: Mus musculus
Summary of the method: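 A9L fibroblasts transfected with m1 or m3 receptor, grown in DMEM with 10% newborn calf serum. Labeled overnight with [³H]myo-inositol, preincubated 5 min at 37 °C in 10 mM LiCl in DMEM-Hepes, then exposed to compound at 100 μM final for 30 min. Inositol phosphates extracted by ion exchange. Result expressed as percent of Oxo-M response; duplicate determinations.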

[8] = molecular target: T1, Muscarinic acetylcholine receptor (Rattus norvegicus); experiment: compound was evaluated for displacement of [3H]oxotremorine-M binding ([3H]OXO-M) at muscarinic acetylcholine receptor in rat forebrain membranes; i = inactive (< 1%); type: cell membranes; settings: Membrane
Summary of the method: (§1)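 Forebrain membranes from Sprague-Dawley rats, prepared in 50 mM sodium phosphate pH 7.4. Incubated with 2.7 nM [³H]Oxo-M and test compound at a single concentration of 1 μM in 50 mM NaPO₄, 2 mM MgCl₂, pH 7.4, 20 min at 37 °C. Filters presoaked in polyethylenimine; nonspecific binding with 1 μM atropine. Percent displacement, mean of two to five trials.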

[9] = molecular target: T1, Muscarinic acetylcholine receptor (Rattus norvegicus); experiment: Compound was evaluated for displacement of [3H]oxotremorine-M binding ([3H]OXO-M) at muscarinic acetylcholine receptor in rat forebrain membranes; type: cell membranes; settings: Membrane
Summary of the method: as §1

[10] = molecular target: T1, Muscarinic acetylcholine receptor (Rattus norvegicus); experiment: Compound was evaluated for displacement of [3H]N-methylscopolamine ([3H]NMS) binding at muscarinic acetylcholine receptor in rat cerebral cortical membranes; type: cell membranes; settings: Membrane
Summary of the method: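 Rat cerebral cortical membranes, 200-300 μg per tube, incubated with 0.5 nM [³H]NMS and test compound at a single concentration of 100 μM in phosphate-buffered saline, 60 min at 37 °C. Glass fiber filtration and scintillation counting. Nonspecific binding taken with 1 μM atropine and subtracted. Triplicates; result given as percent displacement of specific binding.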

| Compound | inhibition [1] | PI turnover [2] | Displacement [3] | Displacement [4] | PI turnover (A9 [5]) | inhibition [6] | PI turnover (A9 [7]) | Displacement [8] | Displacement [9] | Displacement [10] |
| --- | --- | --- | --- | --- | --- | --- | --- | --- | --- | --- |
| CC(=O)N(C)CC#CCN1CCC(O)C1.O=C(O)C(=O)O (stereo unspecified) | 22.5% | 7.4 | 39.9% | 21.5% | 17.1 |  |  |  |  |  |
| CC(=O)N(C)CC#CCN1CCC(CCO)CC1.O=C(O)C(=O)O |  |  | 11% | 16.3% | 3.3 | inactive |  |  |  |  |
| CC(=O)N(C)CC#CCN1CCC(F)CC1 |  |  |  | 18.8% |  |  |  |  |  |  |
| CCOC(=O)C1CCCN(CC#CCN(C)C(C)=O)C1.O=C(O)C(=O)O (stereo unspecified) | 23.6% | 12.9 | 31.2% | 39.8% | 6.6 |  |  |  |  |  |
| CC(=O)N(C)CC#CCN1CCC[C@H]1CO.O=C(O)C(=O)O |  | 4.7 | 25% | 33.1% | 5.1 | inactive |  |  |  |  |
| O=C1CCCN1CC#CCN1CCCC1 |  | 35.6 |  |  |  |  |  |  |  |  |
| CC(=O)N(C)CC#CCN1CCCCC1CO.O=C(O)C(=O)O (stereo unspecified) |  | 12.5 | 20.4% | 31.2% | 7.3 | inactive |  |  |  |  |
| CC(=O)N(C)CC#CCN1CCCC(O)C1 (stereo unspecified) | 3.4% | 4.9 | 9.1% | 21.7% |  |  | inactive |  |  |  |
| C[N+](C)(C)CCOC(N)=O |  | 86.1 |  |  |  |  |  |  |  |  |
| CC(=O)N(C)CC#CCN1CCN(C(C)=O)CC1.O=C(O)C(=O)O |  | 3.1 |  | 59.2% | 1 | inactive |  | inactive |  |  |
| CC(=O)N(C)CC#CCN1CCCCC1 |  | 5.6 | 68.9% | 83.4% |  | inactive | inactive |  |  |  |
| CC(=O)N(C)CC#CCN1CCC(O)CC1 |  | 2.6 | 9.2% | 3.8% |  |  | inactive |  |  |  |
| CC(=O)N(C)CC#CCN1CCCC1 | 100% | 41.6 | 94.7% | 89.4% | 52.5 |  |  |  |  |  |
| CCOC(=O)C1CCCCN1CC#CCN(C)C(C)=O.O=C(O)C(=O)O (stereo unspecified) | 44.1% | 15.2 | 24.9% | 5.8% | 12.8 |  |  |  |  |  |
| CC(=O)OC[C@H]1CCCN1CC#CCN(C)C(C)=O |  | 2.6 |  |  |  | inactive | inactive |  | 42.1% | 61.6% |
